The structures appear in SMILES notation.

One data set deals with Huh-7. Put plainly: Cytotoxicity against human HuH7 cells at 50 uM after 2 days by Cell Titer Glo assay. The data set is classed as cell-based. The following applies: huh-7, 48 h. The gist of the method: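 Huh7 cells were exposed to compound at 50 μM for 2 days and scored for cellular toxicity.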
Background: ATP-based viability assays read luminescence as a measure of living cells.

Data set [1] has as its system Hepatitis C virus. In words: Antiviral activity against Hepatitis C virus genotype 1a infected in human HuH7 cells after 48 hrs by luciferase reporter gene assay. In kind it is functional, organism-based, Hepacivirus hominis. As to conditions: subtype 1a, Huh-7, 48 h. For orientation: A reporter such as luciferase makes a cellular process visible.
A short description of data set [2]: Lipophilicity, log D of the compound by chromatographic analysis. The data set is classed as physicochemical. The gist of the method: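 Lipophilicity was measured chromatographically and reported as ChromLogD; ≥6 replicates.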
For data set [3], the system named is Hepatitis C virus. Put plainly: Antiviral activity against Hepatitis C virus genotype 1b expressing NS4B V105M mutant infected in human HuH7 cells after 48 hrs by luciferase reporter gene assay. The following applies: Huh-7, 48 h. In kind it is functional, organism-based, Hepacivirus hominis.
Data set [4] has as its system Hepatitis C virus. In words: Antiviral activity against Hepatitis C virus genotype 1b infected in human HuH7 cells after 48 hrs by luciferase reporter gene assay. In kind it is functional, organism-based, Hepacivirus hominis. As to conditions: Huh-7, 48 h.
Data set [5] relates to Hepatitis C virus. In words: Antiviral activity against Hepatitis C virus genotype 1b expressing NS4B H94N mutant infected in human HuH7 cells after 48 hrs by luciferase reporter gene assay. In kind it is functional, organism-based, Hepacivirus hominis. The following applies: Huh-7, 48 h.
Data set [6] is described as follows: Displacement of [3H]-3-(1-(3-chloro-6-isopropyl-8-(trifluoromethyl)imidazo[1,2-a]pyridine-2-carbonyl)piperidin-4-yl)oxazolidin-2-one from HCV genotype 1b C-terminal His-tagged NS4B (1 to 261 aa) expressed in baculovirus infected SF9 cells after overnight incubation. The arrangement: species or system Hepatitis C virus subtype 1b. In general terms: Displacement assays read how much labelled ligand stays bound in the presence of the test substance.

In data set [7] the test system is Hepatitis C virus. Put plainly: Antiviral activity against wild-type Hepatitis C virus genotype 1a infected in PXB mouse assessed as log reduction in viral mRNA titer at 100 mg/kg, po bid every 12 hrs for 7 days relative to control. The data set is classed as functional, Hepacivirus hominis, subtype 1a. The gist of the method:
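PXB mice were infected with HCV genotype 1a wild-type virus and treated 5−8 weeks later (n = 4/group). Oral dosing b.i.d. for 7 days: prodrug at 10 or 30 mg/kg, or positive control at 100 mg/kg. Serum HCV RNA titers (viral load) were followed over the course of dosing.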

A further data set relates to Rattus norvegicus. Put plainly: Prodrug conversion in CD rat assessed as 4-(3-chloro-6-cyclopropyl-8-(trifluoromethyl)imidazo[1,2-a]pyridine-2-carbonyl)-1-((trans)-4-hydroxycyclohexyl)piperazin-2-one level at 300 mg/kg, po. In kind it is ADME, organism-based. The arrangement: dose 300 mg/kg, route oral. As to conditions: in vivo. The gist of the method: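 CD rats were given a single oral dose of 300 mg/kg of parent suspension or of prodrug. Plasma was assayed for the parent drug and for uncleaved prodrug.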

As for `Cn1c(C(=O)N2CCN([C@H]3CC[C@H](O)CC3)C(=O)C2)nc2c(C(F)(F)F)cc(C3CC3)cc21`, the Activity entry with Huh-7 is reported as “Non-toxic”. The EC50 (as a rule, the concentration giving half of the maximal effect) with Hepatitis C virus [1] came out at 0.5 nM; with Hepatitis C virus [3], 230 nM; in the data set on Hepatitis C virus [4], 3 nM; with Hepatitis C virus [5] it was 150 nM. In data set [2], the chromatographic logD – broadly, a lipophilicity value derived from retention on a column – came out at 4.3. Further, the IC50 (usually the point on the concentration scale where inhibition reaches its midpoint) in data set [6] stood at 24 nM.
For `O=C(c1nn2c(C(F)(F)F)cc(C3CC3)cc2c1Cl)N1CCN([C@H]2CC[C@H](O)CC2)C(=O)C1`, the Activity entry in the data set with Huh-7 was “Non-toxic”. Further, the concentration giving a half-maximal response (EC50) came out at 0.3 nM in the data set on Hepatitis C virus [1], 310 nM in the data set with Hepatitis C virus [3], 2 nM in the data set on Hepatitis C virus [4] and 32 nM with Hepatitis C virus [5]. The same compound came in with a chromatographic logD in data set [2] of 4.1. For the same compound, the IC50 in data set [6] came to 12 nM.
For `O=C(c1nn2c(C(F)(F)F)cc(C3CC3)cc2c1Cl)N1CCN([C@@H]2C[C@H]3C[C@H]3[C@@H]2O)C(=O)C1`, the half-maximal effective concentration (EC50) in the data set on Hepatitis C virus [1] was found to be 7.9 nM; with Hepatitis C virus [3], 400 nM; with Hepatitis C virus [4], 4.9 nM; in the data set with Hepatitis C virus [5], 64 nM. Further, in data set [6], the IC50 worked out at 18 nM.
For `O=C(c1nn2c(C(F)(F)F)cc(C3CC3)cc2c1Cl)N1CCN(C(=O)[C@H]2C[C@H](O)C2)CC1`, the EC50 with Hepatitis C virus [1] was 2 nM; with Hepatitis C virus [3], more than 1000 nM; in the data set with Hepatitis C virus [4] it was 8.3 nM; in the data set on Hepatitis C virus [5], 330 nM. In [6], this compound returned an IC50 of less than 40 nM.
Turning to `O=C(c1nn2c(C(F)(F)F)cc(C3CC3)cc2c1Cl)N1CCN([C@@H]2C[C@@H]3C[C@@H]3[C@@H]2O)C(=O)C1`, the EC50 with Hepatitis C virus [1] is 95 nM; with Hepatitis C virus [3] it was more than 1000 nM; in the data set on Hepatitis C virus [4] it was 19 nM; in the data set on Hepatitis C virus [5] it was more than 1000 nM. Moreover, the IC50 in data set [6] is 23 nM.
Consider `O=C(c1nn2c(C(F)(F)F)cc(C3CC3)cc2c1Cl)N1CCN([C@H]2C[C@@H]3C[C@@H]3[C@H]2O)C(=O)C1`, for which the EC50 in the data set on Hepatitis C virus [1] is 41 nM; with Hepatitis C virus [3], more than 1000 nM; in the data set with Hepatitis C virus [4], 14 nM; with Hepatitis C virus [5] it was more than 1000 nM. The IC50 in data set [6] is 18 nM.
For `O=C(c1nc2c(C(F)(F)F)cc(C3CC3)cn2c1Cl)N1CCC(N2CCOC2=O)CC1`, the EC50 was 8.3 nM with Hepatitis C virus [1], more than 1000 nM in the data set on Hepatitis C virus [3], 12 nM in the data set with Hepatitis C virus [4] and 370 nM in the data set on Hepatitis C virus [5]. This compound had an IC50 in [6] of 76 nM.
On to `O=C(c1nc2c(C(F)(F)F)cc(C3CC3)cn2c1Cl)N1CCC2(OCC3(CC3)CO2)C(O)C1` (racemic), for which the EC50 with Hepatitis C virus [1] was 14 nM; in the data set with Hepatitis C virus [3], 770 nM; with Hepatitis C virus [4] it was 4.3 nM; in the data set with Hepatitis C virus [5], 230 nM. Further, the IC50 in data set [6] stood at 28 nM.
With `O=C(c1nc2c(C(F)(F)F)cc(C3CC3)cn2c1Cl)N1CCN([C@@H]2C[C@H]3C[C@H]3C2)C(=O)C1`, the EC50 worked out at 1.4 nM in the data set on Hepatitis C virus [1], 59 nM in the data set with Hepatitis C virus [3], 1 nM in the data set with Hepatitis C virus [4] and 20 nM in the data set on Hepatitis C virus [5]. Further, the IC50 in [6] worked out at 58 nM.
With `O=C(c1oc2c(C(F)(F)F)cc(C3CC3)cc2c1Cl)N1CCN([C@H]2CC[C@H](O)CC2)C(=O)C1`, the Activity result in the data set on Huh-7 is listed as “Non-toxic”. The EC50 was found to be 0.09 nM in the data set on Hepatitis C virus [1], 110 nM with Hepatitis C virus [3], 0.8 nM in the data set with Hepatitis C virus [4] and 22 nM in the data set with Hepatitis C virus [5]. For the same compound, the chromatographic logD in data set [2] is 5.1. The IC50 in data set [6] was determined as 4 nM.
Turning to `CNC(=O)c1c(-c2ccc(F)cc2)oc2cc(N(CCO)S(C)(=O)=O)c(C3CC3)cc12` [NESBUVIR], the FC in the data set with Hepatitis C virus [7] turned out to be 2.2.
On to `O=C(O)COCC(=O)O[C@H]1CC[C@H](N2CCN(C(=O)c3nc4c(C(F)(F)F)cc(C5CC5)cn4c3Cl)CC2=O)CC1`, for which the Stability entry with Rattus norvegicus is listed as “Stable”.
The same measure, in the same setting: to `CCC(=O)O[C@H]1CC[C@H](N2CCN(C(=O)c3nc4c(C(F)(F)F)cc(C5CC5)cn4c3Cl)CC2=O)CC1` belongs “Stable”.
For the compound `O=C(c1nn2c(C(F)(F)F)cc(C3CC3)cc2c1Cl)N1CCC2(OCC3(CC3)CO2)C(O)C1` (racemic), the half-maximal effective concentration (EC50) was 4 nM in the data set with Hepatitis C virus [1], 250 nM in the data set on Hepatitis C virus [3], 1.9 nM in the data set with Hepatitis C virus [4] and 39 nM with Hepatitis C virus [5]. In data set [6], this compound had an IC50 of 10 nM.
With `CN(C)CC(=O)O[C@H]1CC[C@H](N2CCN(C(=O)c3nc4c(C(F)(F)F)cc(C5CC5)cn4c3Cl)CC2=O)CC1`, in the data set on Rattus norvegicus, the Stability entry is given as “Stable”.
As for `O=C(c1nc2c(C(F)(F)F)cc(C3CC3)cn2c1Cl)N1CCN(C(=O)[C@H]2C[C@H](O)C2)CC1`, the concentration giving a half-maximal response (EC50) with Hepatitis C virus [1] is 6.3 nM; in the data set on Hepatitis C virus [3], more than 1000 nM; with Hepatitis C virus [4], 19 nM; in the data set with Hepatitis C virus [5], 720 nM. The compound also registered an IC50 in data set [6] of 100 nM.
For `O=C(CO)O[C@H]1CC[C@H](N2CCN(C(=O)c3nc4c(C(F)(F)F)cc(C5CC5)cn4c3Cl)CC2=O)CC1`, in the data set with Rattus norvegicus, the Stability entry is “Stable”.
In the case of `O=C(c1nn2c(C(F)(F)F)cc(C3CC3)cc2c1Cl)N1CCN([C@@H]2C[C@H]3C[C@H]3[C@H]2O)C(=O)C1`, the EC50 is 4 nM in the data set on Hepatitis C virus [1], 65 nM in the data set on Hepatitis C virus [3], 2.3 nM with Hepatitis C virus [4] and 38 nM with Hepatitis C virus [5]. This compound gave an IC50 in data set [6] of 23 nM.
With `O=C(c1nn2c(C(F)(F)F)cc(C3CC3)cc2c1Cl)N1CCC(N2CCOC2=O)CC1`, the EC50 came to 2 nM in the data set on Hepatitis C virus [1], 370 nM in the data set with Hepatitis C virus [3], 5 nM in the data set on Hepatitis C virus [4] and 94 nM with Hepatitis C virus [5]. The IC50 in data set [6] is 37 nM.
Consider `O=C(c1nn2c(C(F)(F)F)cc(C3CC3)cc2c1Cl)N1CCN([C@H]2C[C@H]3C[C@H]3[C@H]2O)C(=O)C1`, for which the EC50 in the data set with Hepatitis C virus [1] was 120 nM; in the data set with Hepatitis C virus [3], more than 1000 nM; in the data set on Hepatitis C virus [4] it was 30 nM; in the data set with Hepatitis C virus [5], more than 1000 nM. For the same compound, the IC50 in [6] was determined as 16 nM.

The values above are taken from ChEMBL document CHEMBL3124867, “Hepatitis C replication inhibitors that target the viral NS4B protein” (J Med Chem, 2014).
